Laboratory results reported in ChEMBL document CHEMBL1268816, “Discovery of a series of potent, orally active α,α-disubstituted piperidine NK(1) antagonists” (Bioorg Med Chem Lett, 2010).

Legend:
[1] = Half life in rat at 10 mg/kg, po; assay type: ADME, organism-based; parameters: dose 10 mg/kg, route oral; settings: in vivo
Summary of the method: (§1)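 Rat pharmacokinetics after oral dosing at 10 mpk (unless otherwise specified), vehicle 20% HPBCD.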

Meriones unguiculatus [2] = experiment: Inhibition of GR-73632-induced foot tapping in Mongolian gerbil assessed as duration of repetitive hind foot tapping pretreated at 0.1 mg/kg, icv before GR-73632 challenge measured after 4 hrs; assay type: functional; settings: oral, in the assay text read “po” for “icv”
Summary of the method: (§2)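 Female Mongolian gerbils given NK1 agonist GR73632 (3 pmol) by icv injection. Test antagonists given orally in 0.4% methylcellulose in distilled water at the indicated dose, at various pretreatment times before agonist. After recovery from anesthesia, animals observed 5 min in clear boxes and hind-foot tapping duration timed. Result expressed as % decrease versus vehicle-treated controls.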

Meriones unguiculatus [3] = experiment: Inhibition of GR-73632-induced foot tapping in Mongolian gerbil assessed as duration of repetitive hind foot tapping pretreated at 1 mg/kg, icv before GR-73632 challenge measured after 4 hrs; assay type: functional; settings: oral, in the assay text read “po before” for “icv before”; summary of the method: as §2
Meriones unguiculatus [4] = experiment: Inhibition of GR-73632-induced foot tapping in Mongolian gerbil assessed as duration of repetitive hind foot tapping pretreated at 0.3 mg/kg, icv before GR-73632 challenge measured after 4 hrs; assay type: functional; settings: oral, in the assay text read “po” for “icv”; summary of the method: as §2
[5] = AUC (0 to 6 hrs) in rat at 10 mg/kg, po; assay type: ADME, organism-based; parameters: time < 6 hr, dose 10 mg/kg, route oral; settings: plasma; summary of the method: as §1
Substance-P receptor = Substance-P receptor (Homo sapiens, UniProt P25103); experiment: Displacement of [3H]SAr-Met from human recombinant NK1 receptor expressed in CHO cells; assay type: cell-based
Summary of the method: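 Membranes from CHO cells expressing recombinant human NK1 receptor; radioligand [3H]-Sar-Met substance P used near its experimentally derived Kd. Ki derived by Cheng–Prusoff equation. Binding values are the average of two or three independent determinations.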

[6] = Oral bioavailability in rat at 10 mg/kg; assay type: ADME, organism-based; settings: in vivo; summary of the method: as §1
[7] = AUC (0 to 6 hrs) in rat at 10 mg/kg, po after 6 hrs; assay type: ADME, organism-based; parameters: time < 6 hr, dose 10 mg/kg, route oral; settings: plasma; summary of the method: as §1
[8] = AUC (0 to 6 hrs) in rat at 5 mg/kg, po after 24 hrs; assay type: ADME, organism-based; parameters: time < 6 hr, dose 5 mg/kg, route oral; settings: plasma

Substance-P receptor, sequence (P25103 whole entry): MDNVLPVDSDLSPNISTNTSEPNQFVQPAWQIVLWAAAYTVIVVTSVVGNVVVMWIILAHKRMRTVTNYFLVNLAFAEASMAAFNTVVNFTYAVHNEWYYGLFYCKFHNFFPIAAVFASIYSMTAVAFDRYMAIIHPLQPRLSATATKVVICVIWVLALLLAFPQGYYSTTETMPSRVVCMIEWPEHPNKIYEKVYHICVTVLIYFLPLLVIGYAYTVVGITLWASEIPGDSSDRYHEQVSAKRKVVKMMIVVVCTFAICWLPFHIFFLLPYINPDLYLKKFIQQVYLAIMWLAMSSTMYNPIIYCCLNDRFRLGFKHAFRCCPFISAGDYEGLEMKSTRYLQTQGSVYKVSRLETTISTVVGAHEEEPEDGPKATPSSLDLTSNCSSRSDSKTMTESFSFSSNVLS

SMILES	half-life [1]	inhibition in vivo at 0.1 mg/kg (Meriones unguiculatus [2])	inhibition in vivo at 1 mg/kg (Meriones unguiculatus [3])	inhibition in vivo at 0.3 mg/kg (Meriones unguiculatus [4])	AUC(0-t) at 6 h [5]	Ki (Substance-P receptor)	bioavailability [6]	AUC(0-t) at 6 h [7]	AUC(0-t) at 6 h [8]
CC(=O)N[C@H]1CC[C@@](CO[C@H](C)c2cc(C(F)(F)F)cc(C(F)(F)F)c2)(c2ccccc2)NC1	3.2 h	83%	100%	99%	10000 ng·h/mL	0.15 nM	63%	–	–
C[C@@H](OC[C@@]1(c2ccccc2)CC[C@H](NC(N)=O)CN1)c1cc(C(F)(F)F)cc(C(F)(F)F)c1	–	–	96%	6%	6040 ng·h/mL	0.69 nM	–	–	–
C[C@@H](OC[C@@]1(c2ccccc2)CC[C@H](C(=O)NC2CC2)CN1)c1cc(C(F)(F)F)cc(C(F)(F)F)c1	–	–	45%	–	–	0.34 nM	–	1940 ng·h/mL	–
C[C@@H](OC[C@@]1(c2ccccc2)CC[C@H](Nc2ncccn2)CN1)c1cc(C(F)(F)F)cc(C(F)(F)F)c1	–	–	5%	–	–	0.33 nM	–	–	–
C[C@@H](OC[C@@]1(c2ccccc2)CC[C@@H](C(=O)NC2CC2)CN1)c1cc(C(F)(F)F)cc(C(F)(F)F)c1	–	–	69%	–	–	0.4 nM	–	–	–
CNC(=O)[C@H]1CC[C@@](CO[C@H](C)c2cc(C(F)(F)F)cc(C(F)(F)F)c2)(c2ccccc2)NC1	–	–	91%	29%	–	0.26 nM	–	–	–
C[C@@H](OC[C@@]1(c2ccccc2)CCCCN1)c1cc(C(F)(F)F)cc(C(F)(F)F)c1	–	–	–	–	–	0.3 nM	–	–	–
CCNC(=O)[C@@H]1CC[C@@](CO[C@H](C)c2cc(C(F)(F)F)cc(C(F)(F)F)c2)(c2ccccc2)NC1	–	–	78%	–	–	1.13 nM	–	–	–
C[C@@H](OC[C@@]1(c2ccccc2)CC[C@H](NS(C)(=O)=O)CN1)c1cc(C(F)(F)F)cc(C(F)(F)F)c1	–	–	90%	25%	5940 ng·h/mL	1.03 nM	–	–	–
C[C@@H](OC[C@@]1(c2ccccc2)CC[C@H](N2CCCC2=O)CN1)c1cc(C(F)(F)F)cc(C(F)(F)F)c1	–	–	61%	–	13800 ng·h/mL	0.26 nM	–	–	–
C[C@@H](OC[C@@]1(c2ccccc2)CC[C@H](NC(=O)C2CC2)CN1)c1cc(C(F)(F)F)cc(C(F)(F)F)c1	–	–	100%	79%	5260 ng·h/mL	0.23 nM	–	–	–
CCC(=O)N[C@H]1CC[C@@](CO[C@H](C)c2cc(C(F)(F)F)cc(C(F)(F)F)c2)(c2ccccc2)NC1	–	50%	100%	93%	1950 ng·h/mL	0.29 nM	–	–	–
C[C@@H](OC[C@@]1(c2ccccc2)CC[C@H](C(N)=O)CN1)c1cc(C(F)(F)F)cc(C(F)(F)F)c1	3.4 h	–	92%	82%	–	0.22 nM	68%	–	2600 ng·h/mL
C[C@@H](OC[C@@]1(c2ccccc2)CC[C@H](NC2=NCCO2)CN1)c1cc(C(F)(F)F)cc(C(F)(F)F)c1	–	–	37%	–	–	0.28 nM	–	–	–
C[C@@H](OC[C@@]1(c2ccccc2)CC[C@@H](C(N)=O)CN1)c1cc(C(F)(F)F)cc(C(F)(F)F)c1	–	–	90%	75%	–	0.19 nM	–	1690 ng·h/mL	–
CC(=O)N[C@@H]1CC[C@@](CO[C@H](C)c2cc(C(F)(F)F)cc(C(F)(F)F)c2)(c2ccccc2)NC1	–	–	76%	36%	795 ng·h/mL	0.35 nM	–	–	–
FC(F)(F)c1cc(COCC2(c3ccccc3)CCCCN2)cc(C(F)(F)F)c1 (configuration not stated)	–	–	–	–	–	1 nM	–	–	–
CCNC(=O)[C@H]1CC[C@@](CO[C@H](C)c2cc(C(F)(F)F)cc(C(F)(F)F)c2)(c2ccccc2)NC1	–	–	92%	28%	–	0.37 nM	–	3680 ng·h/mL	–
CNC(=O)[C@@H]1CC[C@@](CO[C@H](C)c2cc(C(F)(F)F)cc(C(F)(F)F)c2)(c2ccccc2)NC1	–	–	80%	–	–	0.56 nM	–	166 ng·h/mL	–
C[C@@H](OC[C@@]1(c2ccccc2)CC[C@H](N2CCNC2=O)CN1)c1cc(C(F)(F)F)cc(C(F)(F)F)c1	–	–	86%	71%	–	0.59 nM	–	–	–
